Active and inactive are the calls of the source. No cut-off for these calls is given here.
Tests used:
[1] = Dissociation constant, pKa of the compound at pH 7.4; format: physicochemical
[2] = target: T1, Transient receptor potential cation channel subfamily A member 1 (Homo sapiens, UniProt O75762); experiment: Agonist activity at human TRPA1 expressed in HEK293 cells assessed as increase in calcium influx at 3 uM by Fluo-4-AM dye based fluorescence assay relative to calcimycin; format: cell-based
T1 sequence (O75762 whole entry): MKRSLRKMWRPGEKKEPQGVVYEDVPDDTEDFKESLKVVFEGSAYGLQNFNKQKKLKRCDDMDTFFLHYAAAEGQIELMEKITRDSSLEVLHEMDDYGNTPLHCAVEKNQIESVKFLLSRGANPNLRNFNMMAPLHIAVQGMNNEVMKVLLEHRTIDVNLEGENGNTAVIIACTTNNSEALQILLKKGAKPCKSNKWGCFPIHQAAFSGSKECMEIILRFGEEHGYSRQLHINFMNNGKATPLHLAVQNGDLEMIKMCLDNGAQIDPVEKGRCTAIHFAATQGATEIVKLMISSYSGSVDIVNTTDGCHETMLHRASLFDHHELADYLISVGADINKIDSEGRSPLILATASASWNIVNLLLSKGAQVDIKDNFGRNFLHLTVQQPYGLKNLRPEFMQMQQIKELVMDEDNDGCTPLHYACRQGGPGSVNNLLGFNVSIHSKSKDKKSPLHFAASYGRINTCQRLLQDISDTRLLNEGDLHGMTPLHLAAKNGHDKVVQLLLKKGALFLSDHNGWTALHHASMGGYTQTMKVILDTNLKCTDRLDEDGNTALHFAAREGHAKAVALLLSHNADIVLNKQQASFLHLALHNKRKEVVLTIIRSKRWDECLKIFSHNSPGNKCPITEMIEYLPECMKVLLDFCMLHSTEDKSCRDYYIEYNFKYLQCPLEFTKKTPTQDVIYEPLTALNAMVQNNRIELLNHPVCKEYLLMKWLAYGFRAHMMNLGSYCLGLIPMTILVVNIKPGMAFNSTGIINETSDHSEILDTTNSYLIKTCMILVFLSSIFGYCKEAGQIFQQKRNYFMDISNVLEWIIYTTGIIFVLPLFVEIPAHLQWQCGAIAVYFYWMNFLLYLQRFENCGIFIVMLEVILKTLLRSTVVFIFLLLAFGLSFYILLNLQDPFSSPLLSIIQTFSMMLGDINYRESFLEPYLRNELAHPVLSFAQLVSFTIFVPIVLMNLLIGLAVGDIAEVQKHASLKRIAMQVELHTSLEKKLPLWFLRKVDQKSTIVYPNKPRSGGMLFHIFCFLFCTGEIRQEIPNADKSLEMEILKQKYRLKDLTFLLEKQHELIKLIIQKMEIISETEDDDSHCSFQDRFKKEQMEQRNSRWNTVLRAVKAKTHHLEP
Method in brief: (§1)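 Stably transfected hTRPA1- or hTRPM8-HEK293 cells on poly-D-lysine plates for 48 h, loaded with Fluo-4AM (2 µM, 45 min, dark, room temperature), in isotonic HEPES buffer pH 7.4. FlexStation 240 s run: 20 s baseline, compound added, calcimycin added at 180 s. ΔRFU expressed as % calcimycin, DMSO-subtracted. Screening N = 3. Dose-response curves fitted for logEC50 (N = 3 in duplicate or triplicate).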

[3] = target: T2, Transient receptor potential cation channel subfamily M member 8 (Homo sapiens, UniProt Q7Z2W7); experiment: Antagonist activity at human TRPM8 expressed in HEK293 cells assessed as increase in calcium influx at 3 uM incubated for 10 mins prior to WS5 challenge by Fluo-4-AM dye based fluorescence assay relative to WS5; format: cell-based; parameters: scale not given: the % may be the effect or the level left
Method in brief: (§2)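 hTRPM8-HEK293 cells loaded with Fluo-4AM (2 µM, 45 min). Test compound pre-incubated 10 min before WS5 standard agonist. FlexStation fluorescence at 485/538 nm. ΔRFU given as % of WS5 response after DMSO vehicle subtraction. N = 3. IC50 from dose-response curves.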
Target sequence in this assay (Q7Z2W7 whole entry, looked up): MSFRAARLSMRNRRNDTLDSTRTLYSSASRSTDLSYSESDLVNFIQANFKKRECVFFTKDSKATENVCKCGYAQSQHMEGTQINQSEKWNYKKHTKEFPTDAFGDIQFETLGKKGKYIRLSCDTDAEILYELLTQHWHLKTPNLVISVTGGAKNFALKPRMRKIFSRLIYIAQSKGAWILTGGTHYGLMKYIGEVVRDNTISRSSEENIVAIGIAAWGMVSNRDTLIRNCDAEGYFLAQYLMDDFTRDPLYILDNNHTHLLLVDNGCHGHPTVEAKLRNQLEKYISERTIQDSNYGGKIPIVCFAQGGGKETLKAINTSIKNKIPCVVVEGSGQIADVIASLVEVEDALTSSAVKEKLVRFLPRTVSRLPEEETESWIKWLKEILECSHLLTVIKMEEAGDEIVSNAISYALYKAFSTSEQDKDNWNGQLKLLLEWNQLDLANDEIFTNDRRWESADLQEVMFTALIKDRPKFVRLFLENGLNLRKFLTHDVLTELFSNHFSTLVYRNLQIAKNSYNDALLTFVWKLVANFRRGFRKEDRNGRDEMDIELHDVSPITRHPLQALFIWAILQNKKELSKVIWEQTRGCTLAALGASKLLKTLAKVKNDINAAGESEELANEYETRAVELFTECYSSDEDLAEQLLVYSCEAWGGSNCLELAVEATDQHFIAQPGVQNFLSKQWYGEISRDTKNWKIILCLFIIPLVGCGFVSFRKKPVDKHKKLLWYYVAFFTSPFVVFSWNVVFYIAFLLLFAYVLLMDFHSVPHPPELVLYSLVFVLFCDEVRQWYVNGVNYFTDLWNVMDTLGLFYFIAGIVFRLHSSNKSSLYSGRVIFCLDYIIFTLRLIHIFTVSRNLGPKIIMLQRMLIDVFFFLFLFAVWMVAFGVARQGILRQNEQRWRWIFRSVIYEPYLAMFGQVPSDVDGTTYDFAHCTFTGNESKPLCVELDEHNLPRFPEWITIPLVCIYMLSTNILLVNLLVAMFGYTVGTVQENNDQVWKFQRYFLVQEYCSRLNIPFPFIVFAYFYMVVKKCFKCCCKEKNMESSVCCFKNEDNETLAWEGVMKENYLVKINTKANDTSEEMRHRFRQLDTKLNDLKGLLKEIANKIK

[4] = target: T1, Transient receptor potential cation channel subfamily A member 1; experiment: Antagonist activity at human TRPA1 expressed in HEK293 cells assessed as inhibition of CA-induced increase in calcium influx incubated for 10 mins prior to CA addition by Fluo-4-AM dye based fluorescence assayy; format: cell-based
[5] = target: T2, Transient receptor potential cation channel subfamily M member 8; experiment: Antagonist activity at human TRPM8 expressed in HEK293 cells assessed as inhibition in WS5-induced increase in calcium influx incubated for 10 mins prior to WS5 challenge by Fluo-4-AM dye based fluorescence assay; format: cell-based; method in brief: as §2
Target sequence in this assay (Q7Z2W7 whole entry): as the sequence (Q7Z2W7 whole entry, looked up) above

[6] = target: T2, Transient receptor potential cation channel subfamily M member 8; experiment: Antagonist activity at human TRPM8 expressed in HEK293 cells assessed as increase in calcium influx at 100 uM incubated for 10 mins prior to WS5 challenge by Fluo-4-AM dye based fluorescence assay relative to WS5; format: cell-based; parameters: scale not given: the % may be the effect or the level left; method in brief: as §2
Target sequence in this assay (Q7Z2W7 whole entry, looked up): as above

[7] = target: T2, Transient receptor potential cation channel subfamily M member 8; experiment: Agonist activity at human TRPM8 expressed in HEK293 cells assessed as increase in calcium influx at 100 uM by Fluo-4-AM dye based fluorescence assay relative to calcimycin; format: cell-based; method in brief: as §1
Target sequence in this assay (Q7Z2W7 whole entry, looked up): as above

[8] = target: T1, Transient receptor potential cation channel subfamily A member 1; experiment: Agonist activity at human TRPA1 expressed in HEK293 cells assessed as increase in calcium influx by Fluo-4-AM dye based fluorescence assay; format: cell-based; conditions: for EC50: read-out: EC50; method in brief: as §1
[9] = test system: Transient receptor potential cation channel subfamily A member 1 (Homo sapiens), O75762 [F909A]; experiment: Agonist activity at human TRPA1 Phe909Ala mutant expressed in HEK293 cells assessed as Ca2+ influx at 30 uM by fluorescence assay; format: cell-based
Chain of Transient receptor potential cation channel subfamily A member 1 (Homo sapiens), O75762 [F909A] (O75762 whole entry F909A): as the sequence (O75762 whole entry) above, with F909A counted along it
Method in brief: (§3)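 HEK293 cells stably expressing hTRPA1 point mutants (C621A, F909A or F944A), single-cell cloned under G418 selection. Cells plated on poly-D-lysine for 48 h, loaded with Fluo-4AM 2 µM for 45 min at room temperature. FlexStation read (ex 485/em 538 nm): 20 s baseline, compound added, calcimycin added at 180 s. Response expressed as % calcimycin from ΔRFU, vehicle-subtracted, and compared with wild-type hTRPA1 cells.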

[10] = target: T1, Transient receptor potential cation channel subfamily A member 1; experiment: Antagonist activity at human TRPA1 expressed in HEK293 cells assessed as increase in calcium influx at 100 uM incubated for 10 mins prior to CA addition by Fluo-4-AM dye based fluorescence assay relative to CA; format: cell-based; parameters: scale not given: the % may be the effect or the level left
Method in brief: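 hTRPA1-HEK293 cells loaded with Fluo-4AM (2 µM). Compound pre-incubated 10 min, then cinnamaldehyde standard agonist added. FlexStation read, ex 485/em 538 nm. ΔRFU normalized to the CA response set at 100 % after DMSO vehicle subtraction. N = 3. logIC50 taken from dose-response fits.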

[11] = target: T2, Transient receptor potential cation channel subfamily M member 8; experiment: Agonist activity at human TRPM8 expressed in HEK293 cells assessed as increase in calcium influx at 30 uM by Fluo-4-AM dye based fluorescence assay relative to calcimycin; format: cell-based; method in brief: as §1
Target sequence in this assay (Q7Z2W7 whole entry, looked up): as the sequence (Q7Z2W7 whole entry, looked up) above

[12] = target: T1, Transient receptor potential cation channel subfamily A member 1; experiment: Agonist activity at human TRPA1 expressed in HEK293 cells assessed as increase in calcium influx at 30 uM by Fluo-4-AM dye based fluorescence assay relative to calcimycin; format: cell-based; method in brief: as §1
[13] = test system: Transient receptor potential cation channel subfamily A member 1 (Homo sapiens), O75762 [F944A]; experiment: Agonist activity at human TRPA1 Phe944Ala mutant expressed in HEK293 cells assessed as Ca2+ influx at 30 uM by fluorescence assay; format: cell-based; method in brief: as §3
Chain of Transient receptor potential cation channel subfamily A member 1 (Homo sapiens), O75762 [F944A] (O75762 whole entry F944A): as the sequence (O75762 whole entry) above, with F944A counted along it

[14] = test system: Transient receptor potential cation channel subfamily A member 1 (Homo sapiens), O75762 [F909A]; experiment: Agonist activity at human TRPA1 Phe909Ala mutant expressed in HEK293 cells assessed as Ca2+ influx at 10 uM by fluorescence assay; format: cell-based; method in brief: as §3
[15] = test system: Transient receptor potential cation channel subfamily A member 1 (Homo sapiens), O75762 [F944A]; experiment: Agonist activity at human TRPA1 Phe944Ala mutant expressed in HEK293 cells assessed as Ca2+ influx at 10 uM by fluorescence assay; format: cell-based; method in brief: as §3
[16] = test system: Transient receptor potential cation channel subfamily A member 1 (Homo sapiens), O75762 [F909A]; experiment: Agonist activity at human TRPA1 Phe909Ala mutant expressed in HEK293 cells assessed as Ca2+ influx at 100 uM by fluorescence assay; format: cell-based
Method in brief: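 HEK293 cells stably expressing hTRPA1 point mutants, made by FuGENE 6 transfection, G418 (0.5 mg ml-1) selection and single-cell cloning, grown in DMEM with 25 mM HEPES, 10% FBS and geneticin. Ca2+ influx was read by Fluo dye fluorescence at room temperature, with calcimycin added at the end. Response was ΔRFU as % of calcimycin, with the DMSO vehicle subtracted.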

[17] = target: T1, Transient receptor potential cation channel subfamily A member 1; experiment: Antagonist activity at human TRPA1 expressed in HEK293 cells assessed as increase in calcium influx at 3 uM incubated for 10 mins prior to CA challenge by Fluo-4-AM dye based fluorescence assay […]; format: cell-based; parameters: scale not given: the % may be the effect or the level left
[18] = target: T2, Transient receptor potential cation channel subfamily M member 8; experiment: Agonist activity at human TRPM8 expressed in HEK293 cells assessed as increase in calcium influx at 3 uM by Fluo-4-AM dye based fluorescence assay relative to calcimycin; format: cell-based; method in brief: as §1
Target sequence in this assay (Q7Z2W7 whole entry, looked up): as the sequence (Q7Z2W7 whole entry, looked up) above

| Compound | pKa [1] | Activity [2] [%] | Activity [3] [%] | EC50 [8] [µM] | Activity [9] | Activity [13] | other results |
| --- | --- | --- | --- | --- | --- | --- | --- |
| COC(=O)c1ccccc1NC(=O)/C=C/c1ccccc1Cl | 13.7 | 29 | 53 |  |  |  |  |
| CC(=C\c1ccc(Cl)cc1)/C(C)=N/O [AP18 5] |  |  |  |  |  |  | IC50 [4]: 4 µM |
| C/C(=C\c1ccccc1)C(=O)Nc1ccccc1C(=O)O | 3.5 |  |  | 133 | Active | inactive | IC50 [5]: 27 µM; Activity [6]: 28%; Activity [7]: inactive; Activity [10]: 29%; Activity [11]: inactive; Activity [12]: 33% |
| CCCCCc1ccc(/C=C/C(=O)Nc2ccccc2C(=O)O)cc1 |  |  |  | 28 | Active | Active | Activity [14]: Active; Activity [15]: inactive |
| COc1ccc(/C=C/C(=O)Nc2ccccc2C(=O)O)cc1 | 3.5 |  |  | 49 | Active | inactive | IC50 [4]: 12 µM; Activity [6]: 68%; Activity [7]: inactive; Activity [10]: 19%; Activity [11]: inactive; Activity [12]: 27% |
| O=C(CCc1ccccc1)Nc1ccccc1C(=O)O | 3.5 |  |  |  |  |  | Activity [6]: 48%; Activity [7]: inactive; Activity [10]: 81%; Activity [11]: inactive; Activity [12]: 10% |
| COC(=O)c1ccccc1NC(=O)/C=C/c1ccc(OC(C)=O)cc1 | 13.8 | 10 | 84 |  |  |  |  |
| COC(=O)c1ccccc1NC(=O)/C=C/c1ccc(N(C)C)cc1 | 4.8 | 27 | 86 |  |  |  |  |
| NC(=O)c1cccc(-c2cccc(OC(=O)NC3CCCCC3)c2)c1 [URB-597] |  |  |  | 0.1 |  |  | Activity [16]: Active |
| COC(=O)c1ccccc1NC(=O)/C=C/c1ccc(Cl)cc1 | 13.8 | 45 | 70 |  |  |  |  |
| COc1cccc(NC(=O)/C=C/c2ccc(Cl)cc2)c1 |  |  |  |  |  |  | pEC50 [8]: inactive |
| COC(=O)c1ccccc1NC(=O)/C(=C/c1ccccc1)c1ccccc1 | 13.9 | 63 | 48 |  |  |  | Activity [17]: 51%; Activity [18]: 23% |
| Cc1ccc(C(C)C)cc1O [CARVACROL] |  |  |  | 17 | inactive | inactive |  |
| C=CC=O [ACROLEIN] |  |  |  | 27 | Active | inactive |  |
| O=C(O)[C@@H]1CCCN1C(=O)/C=C/c1ccccc1 | 3.2 |  |  |  |  |  | Activity [6]: 65%; Activity [7]: inactive; Activity [10]: 79%; Activity [11]: inactive; Activity [12]: 5% |
| COC(=O)c1ccccc1NC(=O)/C(C)=C/c1ccccc1 | 13.9 | 49 | 30 |  |  |  | Activity [17]: 73% |
| COC(=O)c1ccccc1NC(=O)/C=C/c1ccc(C(F)(F)F)cc1 | 13.7 | 29 | 81 |  |  |  |  |
| Cc1ccc(/C=C/C(=O)Nc2ccccc2C(=O)O)cc1 | 3.5 |  |  | 149 | Active | inactive | Activity [6]: 48%; Activity [7]: inactive; Activity [10]: 40%; Activity [11]: inactive; Activity [12]: 30% |
